Key:
[1] = molecular target: Mitochondrial complex I; NADH oxidoreductase (Bos taurus, UniProt P25708+P52505); assay: Inhibition of NADH-ubiquinone oxidoreductase assessed as NADH oxidase activity in bovine heart submitochondrial particles; type: protein-complex assay
Outline: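 Bovine heart mitochondria isolated by differential centrifugation and sonicated to submitochondrial particles. Assay buffer was 75 mM air-saturated Na/K phosphate, pH 7.4, with 1 mM EDTA and 1 mM MgCl2, and 42–219 µg/mL protein, at 30 °C. Inhibitors were added in methanol (≤2% v/v) with 4 min preincubation. Reaction started with 0.16 mM NADH; A340 decrease followed over 4 min. Means of 2–4 independent experiments.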

L929 = assay: Cytotoxicity against mouse L929 fibroblasts; type: cell-based
[2] = Cytotoxicity against human HM02 cells; type: functional, cell-based
Outline: (§1)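 Human gastric adenocarcinoma HM02, hepatocellular carcinoma HepG2 and breast adenocarcinoma MCF7 lines tested following NCI directives. Cytotoxicity expressed as IC50.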

HepG2 = assay: Cytotoxicity against human HepG2 cells; type: functional, cell-based; outline: as §1
Mus musculus = assay: Toxicity in mouse at 100 mg/kg, ip; type: organism-based; parameters: dose 100 mg/kg, route intraperitoneal; conditions: in vivo
MCF7 = assay: Cytotoxicity against human MCF7 cells; type: functional, cell-based; outline: as §1

Chain of Mitochondrial complex I; NADH oxidoreductase (P25708 21-464 limits assumed, other chains not shown): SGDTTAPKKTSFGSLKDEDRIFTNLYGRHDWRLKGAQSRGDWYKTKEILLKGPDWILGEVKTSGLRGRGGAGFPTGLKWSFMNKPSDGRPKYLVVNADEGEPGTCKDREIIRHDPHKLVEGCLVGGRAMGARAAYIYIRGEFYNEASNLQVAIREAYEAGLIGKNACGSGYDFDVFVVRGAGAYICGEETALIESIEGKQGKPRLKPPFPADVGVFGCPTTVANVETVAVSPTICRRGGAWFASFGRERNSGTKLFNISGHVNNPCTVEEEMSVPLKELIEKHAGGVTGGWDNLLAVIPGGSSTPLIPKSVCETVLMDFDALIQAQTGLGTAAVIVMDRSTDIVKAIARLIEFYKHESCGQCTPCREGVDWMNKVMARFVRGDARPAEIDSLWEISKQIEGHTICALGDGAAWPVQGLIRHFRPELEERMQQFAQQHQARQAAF

With CCCc1c(C/C=C(\C)C/C=C/C(C)C)[nH]c(=O)c(C)c1OC(C)=O [IROMYCIN AA] the IC50 [1] was > 23.4 µM.

CCCCC/C(C)=C/Cc1[nH]c(=O)c(C)c(O)c1CCC [IROMYCIN M] gave an IC50 [1] of 1.01 µM and an IC50 (L929) of 66 µM.

With CCCc1c(C/C=C(\C)C/C=C/C(C)O)[nH]c(=O)c(C)c1O (centres undefined) [IROMYCIN D] the IC50 [1] was > 26.5 µM.

With CCCc1c(CCC(C)CCCC(C)C)[nH]c(=O)c(C)c1O (centres undefined) [IROMYCIN AH] the IC50 [1] was 2.21 µM.

For CCCc1c(C/C=C(\C)C/C=C/C(C)(C)O)[nH]c(=O)c(C)c1OC(C)=O [IROMYCIN BA], the IC50 [1] was > 22.4 µM.

In the case of CCCc1c(C/C=C(\C)C/C=C/C(C)C)[nH]c(=O)c(C)c1O [IROMYCIN A], the IC50 [1] is reported as 0.461 µM, the IC50 [2] is reported as > 30 µM and the IC50 (HepG2) is reported as > 30 µM. The Activity (Mus musculus) was “Non-toxic”, the IC50 (L929) was 66 µM and the IC50 (MCF7) was > 30 µM.

For CC/C=C/C/C(C)=C/Cc1[nH]c(=O)c(C)c(O)c1CCC [IROMYCIN C], the IC50 [1] was 3.52 µM.

Compound CCCCC/C(C)=C/Cc1oc(=O)c(C)c(O)c1CCC [IROMYCIN MO] has an IC50 [1] of 8.55 µM.

With CCCc1c(C/C=C(\C)C/C=C/C(C)(C)O)[nH]c(=O)c(C)c1O [IROMYCIN B] the IC50 [1] was 17.8 µM, the IC50 [2] was > 30 µM and the IC50 (HepG2) was > 30 µM. The IC50 (L929) was 66 µM and the IC50 (MCF7) was > 30 µM.

Work on CCCc1c(C/C=C(\C)C/C=C/C(C)(C)C)[nH]c(=O)c(C)c1O [IROMYCIN S] yielded an IC50 [1] of 0.183 µM and an IC50 (L929) of 10 µM.

For CCCc1c(C/C=C(\C)C/C=C/C(C)C)oc(=O)c(C)c1O [IROMYCIN AO], the IC50 [1] was > 26.6 µM.

For CCCc1c(C/C=C(\C)C/C=C/C(C)C)[nH]c(=O)c(C)c1OC [IROMYCIN AM], the IC50 [1] was 2.8 µM.

In the case of CCCc1c(C/C=C(\C)C/C=C/C(C)(C)O)[nH]c(=O)c(C)c1OC [IROMYCIN BM], the IC50 [1] is reported as > 24.3 µM.

C/C=C(\C)[C@H](O)[C@H](C)/C=C(C)/C=C/C/C(C)=C/Cc1nc(OC)c(OC)c(O)c1C [PIERICIDIN A] showed an IC50 [1] of 0.005 µM and an IC50 (L929) of 0.00043 µM.

For CCCC1=C(C/C=C(\C)C/C=C/C(C)C)N=C(O)C(C)(O)C1=O (centres undefined) [IROMYCIN F], the IC50 [1] was > 25.3 µM.

Compound CCCc1c(C/C=C(\C)C/C=C/C(C)(C)C)oc(=O)c(C)c1O [IROMYCIN SO] has an IC50 [1] of 15.1 µM.

In the case of CCCC1(O)C(C/C=C(\C)C/C=C/C(C)C)=NC(=O)C(C)=C1O (centres undefined) [IROMYCIN E], the IC50 [1] is reported as > 25.3 µM.

— ChEMBL document CHEMBL1143856, “Iromycins from Streptomyces sp. and from synthesis: new inhibitors of the mitochondrial electron transport chain” (Bioorg Med Chem, 2008)
